Test results taken from publication PMC12849484 (Microbial Cell Factories, 2025).

Legend:
[1] = tested on: Synechocystis sp. PCC 6803; assay: Growth curves; type: cell-based; details: OD730 over 72 h, triplicates
In short: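 Synechocystis subcultures in BG11 (10 mL, starting OD730 0.2) were pre-incubated 23 h, then given test conjugate from a 1 mM water stock to final 2, 4, 6, 8 or 10 µM. Controls were untreated cells and 10 µM non-specific CPP-PNA. Hour 0 was 1 h after addition. OD730 was followed over time; triplicates, mean ± SD.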

[2] = tested on: D-lactate-pyruvate pathway in Synechocystis sp. PCC 6803 cells; assay: LC-MS quantification of intracellular pyruvate and surrounding metabolites; type: cell-based; details: 10 µM, normalized to WT
In short: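 Cells were exposed to test conjugate at final 10 µM, with untreated wild-type and Δddh strain as comparators, and sampled at 24 and 48 h. For each sample, 8 mL culture was membrane-filtered (0.2 µm) and extracted; the aqueous phase was dried and analysed by LC-MS against 1–100 µg/mL standards. Values were normalized to untreated wild-type; ≥3 replicates; ANOVA.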

Sequence	growth inhibition at 10 µM [1]	D-lactate level at 24 h ([2]; 24 h, N = 3)	change in acetyl-CoA concentration ([2]; 24 h, N = 3)	change in malate concentration ([2]; 24 h, N = 3)	change in phosphoenolpyruvate (PEP) concentration ([2]; 24 h, N = 3)	increase in pyruvate compared to untreated wild-type ([2]; 24 h, N = 3)	increase in D-lactate accumulation compared to wild-type ([2]; 48 h post-treatment, at least three replicates)
CTCATAGATC [CPP-ncPNA]	no growth inhibition						
TTCATGACGA [CPP-Syn6803ddh]		consistently low	minimal or no changes	minimal or no changes	minimal or no changes	2.5 fold	3 fold
